HePTP inhibitor = inhibitors of human HePTP phosphatase, primary screen, biochemical, absorbance, leukemia target; inhibition, % at 20 µM; AID 521, 2006; Tyrosine-protein phosphatase non-receptor type 7 (Homo sapiens), P35236; 110,000 compounds, 0.64% hits; recombinant HePTP phosphatase activity, OD absorbance; in the data active means inhibition above about 50%;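 further: plate controls were vehicle for no effect and reference inhibitor for full effect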
Target sequence (P35236 whole entry, looked up): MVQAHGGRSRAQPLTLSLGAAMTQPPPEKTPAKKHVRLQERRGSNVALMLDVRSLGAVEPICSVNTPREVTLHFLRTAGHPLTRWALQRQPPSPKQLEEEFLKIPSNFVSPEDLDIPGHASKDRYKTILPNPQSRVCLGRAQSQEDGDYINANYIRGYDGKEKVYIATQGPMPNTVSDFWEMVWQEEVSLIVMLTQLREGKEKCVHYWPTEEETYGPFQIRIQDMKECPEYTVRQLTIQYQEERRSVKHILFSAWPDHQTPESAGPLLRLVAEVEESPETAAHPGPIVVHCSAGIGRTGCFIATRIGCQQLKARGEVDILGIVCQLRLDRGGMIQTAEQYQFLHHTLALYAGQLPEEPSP
PostGolgi ctrl = growth inhibition of yeast control strain, primary screen, counter-screen for post-Golgi transport modulator project. 98,000 compounds, 5% hits. AID 738, 2007. efflux-deficient yeast background strain, growth absorbance A615, 16 h. inhibition, % at 10 µM
PostGolgi yeast = phenotypic screen on post-Golgi transport, primary screen | post-Golgi transport phenotypic cell assay | inhibition, % at 10 µM | AID 739, 2007 | 98,000 compounds, 0.9% hits;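 further: yeast cells grown in 1536-well plates; yeast grown about 18 h at 30C before absorbance read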
E coli WT exp = growth inhibitors of wild-type E. coli, primary screen, strain BW25113, expanded library, OD600. OD600 absorbance. growth inhibition, % at 100 µM. 98,000 compounds, 0.15% hits;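 active means growth inhibition above about 50% at one test dose, limit read from the data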;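 further: growth measured after 20 h incubation at 37 °C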
tolC growth inh = growth inhibitors of E. coli tolC mutant, primary screen, strain BW25113 ΔtolC::kan, 384-well; growth inhibition, % at 10 µM (by protocol); 65,000 compounds, 2.2% hits; OD615; AID 573, 2007;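 active means growth inhibition at or above a cutoff equal to the mean over every tested compound plus 3 SD, cut at about 60% in these data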;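 further: growth measured after 20 h incubation at 37 °C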
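Test system: tolC-deleted E. coli BW25113; medium: LB with kanamycin 50 µg/mL; compound: single-point testing at 10 µM; incubation: 20 h compound exposure of bacteria at 37 °C; signal: OD at 615 nm; evaluation: growth inhibition in percent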
PLAP act = PLAP enzyme activators, biochemical, luminescence, HTS | Alkaline phosphatase, placental type (Homo sapiens), P05187 | purified PLAP enzyme, luminescent substrate read-out; hits give high values | activation fold at 20 µM | 96,000 compounds, 1.2% hits | AID 696, 2007; in the data active means activation fold above about 2
* = called active by the depositor; / = no result given. This is a sample that favours compounds with a hit; in the whole collection about 5.4% have one here. Unless noted, no stated cut-off is given here; in the data, active means inhibition above about 30%; inactive means the rest.

SMILES	HePTP inhibitor	PostGolgi ctrl	PostGolgi yeast	E coli WT exp	tolC growth inh	PLAP act
O=C(Cn1c(S(=O)(=O)Cc2ccccc2)nc2ccccc21)N1CCCCC1	-9.2	34.9*	-18.3	-4.0	-5.0	0.9
O=C(NCc1cccs1)C(=O)Nc1ccccc1	-3.2	/	/	/	/	/
CC(C)N1CC(O)=C(c2nc3ccccc3[nH]2)C1=N	3.2	-2.8	12.4	11.0	-1.0	2.5*
CCCCC(CC)CN1C(=O)/C(=C/c2ccncc2)SC1=S (stereo unspecified)	/	31.8*	12.9	3.0	/	1.1
COc1cccc(NC(=S)NNC(=O)C(C)n2nc(C)c([N+](=O)[O-])c2C)c1 (stereo unspecified)	/	0.0	-2.6	-1.0	/	2.1*
Cc1cc(C)c(C)c(OCC(=O)NCc2nc(-c3ccccc3)no2)c1	5.0	40.6*	1.3	-9.0	21.0	0.8
COc1nc(/C(N)=N/O)nc(N2CCCCC2)n1	4.7	-0.3	-6.3	8.0	-14.7	1.1
CCOCCCNC(=O)C1CCN(C(=O)N(C)C)CC1	-11.2	-3.3	43.4*	1.0	-21.8	1
COc1ccccc1OCC(=O)Nc1ccccn1	1.5	9.9	-3.3	4.0	-12.0	0.9
CS(=O)(=O)N(CC(=O)NCCSc1ccccn1)c1cccc(Cl)c1	6.6	/	/	/	/	/
N#C/C(=C/c1ccc(Sc2nc3ccccc3[nH]2)o1)c1cccc(F)c1	/	54.7*	1.8	-18.0	/	1.7
CC(C)OCCCNC(=O)c1cc2c(=O)n(C)c3ccccc3c2n1C	5.0	31.7*	3.0	3.0	-1.9	1.6
COc1ccc(N=Cc2c(O)n(-c3cc(OC)ccc3OC)c(=O)[nH]c2=O)cc1	9.3	/	/	/	/	/
COc1ccc(Cc2nnc(SCC(=O)Nc3ncc(C)s3)o2)cc1	9.5	9.7	-2.0	-2.0	-4.1	1
Clc1ccc(-c2nnc(Sc3nc4ccccc4o3)c3ccccc23)cc1	/	57.0*	-7.8	-12.0	/	/
COc1ccc(NC(=O)COc2ccccc2)c(OC)c1	6.4	3.9	-0.3	3.0	-0.7	1
CC(C)c1ccc(-c2cc(C(=O)O)c3ccccc3n2)cc1	1.0	/	/	/	/	/
CC(C)c1ccc(-c2cc(C(=O)NCCN3CCOCC3)c3ccccc3n2)cc1	6.8	/	/	/	/	/
Cc1oc(-c2ccccc2F)nc1CN1CCC(C(=O)NCc2ccco2)CC1	-4.5	-1.9	6.3	1.0	-0.2	1.3
O=c1c(Cc2ccc(Cl)cc2)c(O)ccn1Cc1cccc(Cl)c1	/	23.9	0.5	-2.0	/	0.9
CSC1=C(C#N)C(c2ccccc2C)C(C#N)=C(N)N1 (stereo unspecified)	9.5	49.9*	1.6	4.0	-16.7	0.8
O=C(CN1CCN(c2cccc(C(F)(F)F)c2)CC1)Nc1cccc(C(F)(F)F)c1	/	34.9*	-2.4	-3.0	/	1.4
CN(Cc1ccccc1)Cc1nc2c(c(=O)n(C)c(=O)n2C)n1CCc1ccccc1	/	/	/	/	22.8	/
COc1cc(OC)c(OC)cc1/C=N/NC(=O)CSc1nc2ccccc2[nH]1	3.5	/	/	/	/	/
COc1ccc(/C=N/n2cnnc2SC)cc1OC	1.8	/	/	/	/	/
O=C(Oc1c(Cl)cc(Cl)c2cccnc12)N1CCCCC1	4.5	42.8*	-0.5	3.0	19.0	1.2
C=CCSC1=C(C#N)C(c2ccc(C(C)C)cc2)CC(=O)N1 (stereo unspecified)	8.4	38.4*	-2.2	9.0	36.6	1.2
Cc1cccc(OCC(=O)Nc2ccc(S(=O)(=O)Nc3nccs3)cc2)c1C	-4.9	/	/	/	/	/
O=C(COc1ccc(Cl)cc1)N(Cc1ccccc1)c1ccccn1	/	32.6*	-3.9	-11.0	/	0.8
CCCNC(=O)c1cn(CC)c2cc(N3CCN(C)CC3)c(F)cc2c1=O	/	1.9	-2.7	100.0*	/	1.5

Screening results deposited in PubChem by several laboratories.
